Experimental data gathered from unrelated publications.
BCHE: Cholinesterase (BCHE, Homo sapiens, UniProt P06276)
Oprk1: Kappa-type opioid receptor (Oprk1, Mus musculus, UniProt P33534)

| Compound | target | assay | endpoint | value |
| --- | --- | --- | --- | --- |
| CC(C)c1cc2c(c(O)c1O)[C@@]13CCCC(C)(C)[C@@H]1[C@@H](O)[C@@H]2OC3=O | BCHE | enzyme activity, inhibitor | IC50 | 0.00141 µM |
| C=CCOc1ccc(C(=O)/C=C/c2ccc(OC)cc2)c(OS(C)(=O)=O)c1I | BCHE | enzyme activity, inhibitor | IC50 | 53.8 µM |
| CC(C)c1cc2c(c(O)c1O)[C@@]13CCCC(C)(C)[C@@H]1C[C@@H]2OC3=O | BCHE | enzyme activity, inhibitor | IC50 | 0.00095 µM |
| CCOC(=O)c1ccc(OC(=O)CCCCCN=C(N)N)cc1 | Plasma kallikrein (KLKB1, Homo sapiens, UniProt P03952) | enzyme activity, inhibitor | IC50 | 0.0864 µM |
| CC(C)[C@@H](CN1CCc2ccccc2C1)NC(=O)c1cccc(-c2cccc(O)c2)c1 | Oprk1 | ligand displacement, radioligand | Ki | 810 nM |
| COc1cc(/C=C/C(=O)O)ccc1OCc1cn(CC(=O)Nc2ccc(Cl)cc2Cl)nn1 | BCHE | enzyme activity, inhibitor, Ellman | IC50 | 12 µM |
| C=CCOc1ccc(C(=O)/C=C/c2ccc(OC)cc2)c(O)c1I | BCHE | enzyme activity, inhibitor | IC50 | 22.4 µM |
| Cn1cc2cc(C(F)(F)c3nnc4ccc(-c5cnn(C6CC6)c5)nn34)c(F)cc2n1 | Fibroblast growth factor receptor 4 (FGFR4, Homo sapiens, UniProt P22455) | enzyme activity, inhibitor, ADP detection | IC50 | > 1 µM |
| C=CCOc1ccc(C(=O)/C=C/c2cccc(F)c2)c(OS(C)(=O)=O)c1I | BCHE | enzyme activity, inhibitor | IC50 | 19.2 µM |
| COc1c2c(cc3c1-c1c(cc4c(c1OC)OCO4)C[C@H](C)[C@H](C)C3)OCO2 | BCHE | enzyme activity, inhibitor, Ellman | IC50 | > 100 µM |
| CSCC[C@H](NC(=O)[C@H](CCCNC(=N)N)NC(=O)[C@H](Cc1ccc(O)cc1)NC(=O)[C@@H]1CCCN1C(=O)CNC(=O)[C@H](CCC(=O)O)NC(=O)[C@H](Cc1c[nH]cn1)NC(=O)[C@H](CCCCN)NC(=O)[C@H](CCCCN)NC(=O)[C@H](CCC(=O)O)NC(=O)[C@H](C)N)C(=O)N[C@@H](CCC(=O)O)C(=O)N[C@@H](Cc1c[nH]cn1)C(=O)N[C@@H](Cc1ccccc1)C(=O)N[C@@H](CCCNC(=N)N)C(=O)N[C@@H](Cc1c[nH]c2ccccc12)C(=O)NCC(=O)N[C@@H](CO)C(=O)N1CCC[C@H]1C(=O)N1CCC[C@H]1C(=O)N[C@@H](CCCCN)C(=O)N[C@@H](CC(=O)O)C(=O)O | Melanocortin receptor 4 (MC4R, Homo sapiens, UniProt P32245) | reporter gene, agonist, luciferase | EC50 | 1.46 nM |
| CC(C)c1cc2c(c(O)c1O)[C@@]13CCCC(C)(C)[C@@H]1[C@H](OC3=O)[C@H]2O | BCHE | enzyme activity, inhibitor | IC50 | 0.00075 µM |
| CC(=O)N[C@H]1[C@@H](O[C@@H]2O[C@H](C[C@@H](O)[C@H]3O[C@@H](n4ccc(=O)[nH]c4=O)[C@H](O)[C@@H]3O)[C@H](O)[C@H](O)[C@H]2NC(=O)/C=C/CCCCCCCCCC(C)C)O[C@H](CO)[C@@H](O)[C@@H]1O | UDP-N-acetylglucosamine--dolichyl-phosphate N-acetylglucosaminephosphotransferase (Homo sapiens, UniProt Q9H3H5) | enzyme activity, inhibitor | IC50 | 1.53 µM |
| CC(C)[C@H](CN1CCc2ccccc2C1)NC(=O)Cc1c[nH]c2ccccc12 | Oprk1 | ligand displacement, radioligand | Ki | 2810 nM |
| CC(C)c1cc2c(c(O)c1O)[C@@]1(C(=O)O)CCCC(C)(C)[C@@H]1CC2 | BCHE | enzyme activity, inhibitor, absorbance | Ki | 0.49 nM |
| C=CCOc1ccc(C(=O)/C=C/c2cccc(F)c2)c(OS(=O)(=O)c2ccc(F)cc2)c1I | BCHE | enzyme activity, inhibitor | IC50 | 30.2 µM |
